{"source": "paper PMC6335142", "about": "(Korean Journal for Food Science of Animal Resources, 2018)", "key": {"[1]": {"experiment": "Oxygen radical absorbance capacity", "assay_type": "biochemical", "how_it_was_run": "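Sample or trolox standard mixed with 80 nM fluorescein and held 15 min at 37℃, then 150 mM AAPH added. Fluorescence (ex 480, em 520 nm) recorded every minute at 37℃. Net AUC was converted through a trolox regression and reported as μmol trolox equivalent. RP-HPLC fractions (C18, 0–40% acetonitrile in 0.1% TFA, 215 nm) were lyophilized and taken up in 75 mM phosphate buffer. Values given as means and SEM with Tukey test.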"}, "[2]": {"system": "HCT116 cells", "experiment": "MTT cell viability / proliferation assay in HCT116 cells", "assay_type": "cell-based, human", "conditions": "24 h", "how_it_was_run": "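HCT116 cells grown in RPMI1640 with 10% FBS and 1% antibiotics at 37℃, 5% CO2, then seeded at 2×10^4 cells/well and left 24 h. Peptide added at 0–250 μg/mL for 24 h. MTT was added to a final 0.5 mg/mL for 4 h, and the formazan was dissolved in DMSO and read at 540 nm. Data given as means and SEM, with GLM ANOVA and Tukey test, p<0.05.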"}, "[3]": {"system": "ERK, JNK and p38 MAP kinase", "experiment": "Western blot of MAP kinase", "assay_type": "cell-based, human", "conditions": "24 h, HCT116 cells", "how_it_was_run": "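HCT116 cells seeded at 2×10^5 cells/well, incubated overnight at 37℃, then given peptide at varying concentrations for 24 h. Cells washed in dPBS and lysed on ice in pH 8.0 NaCl/Tris/NP40 buffer with protease inhibitors. 15 μg protein run on 10% SDS-PAGE and blotted to PVDF, blocked in 5% BSA. Blots probed overnight at 4℃ with total and phospho ERK, JNK, p38 and β-actin antibodies (1:200), then HRP secondary. Detection by ECL chemiluminescence.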"}}, "note": "Marks after values point to notes of the source that are not given here. Where no end group is shown, it is not given here.", "data": [{"sequence": "CCCCSVQK (cysteine pairing not given here) [P3]", "values": [{"measurement": "ORAC value of RP-HPLC fraction", "setting": "[1]; each 2-mL fraction lyophilized and re-dissolved in 0.5 mL 75 mM phosphate buffer", "result": "94.21 μmol of TE"}, {"measurement": "ORAC", "setting": "[1]; fluorescein 80 nM, AAPH 150 mM, 37℃, trolox standard, means, SEM 4.662", "result": "202.66^a µM TE/g of dry matter"}, {"measurement": "Growth of HCT116 cells", "setting": "[2]; 0–250 μg/mL", "result": "inhibited the growth of HCT116 cells in a dose-dependent manner"}, {"measurement": "Inhibition of HCT116 cell proliferation", "setting": "[2]; 250 μg/mL", "result": 25.24, "unit": "%"}, {"measurement": "Inhibition of HCT116 cells (as printed in results text)", "setting": "[2]; 250 μg/mL, vs control", "result": 74.76, "unit": "%"}, {"measurement": "p38 phosphorylation", "setting": "[3]; 0, 50, 100 and 250 μg/mL", "result": "significantly phosphorylated by P3 with dose dependent"}, {"measurement": "ERK phosphorylation", "setting": "[3]; 50 μg/mL", "result": "activated"}, {"measurement": "JNK phosphorylation", "setting": "[3]; 100 and 250 μg/mL", "result": "significantly activated"}]}]}
